Holding throughout (assay type): ADME
The target in data set [1] is UDP-glucuronosyltransferase 1A10 (Homo sapiens, UniProt Q9HAW8, F93G). The data set is described as follows: Drug metabolism assessed as human UGT1A10 F93G mutant-mediated 13-epiestradiol-3-glucuronide formation at 200 uM after 15 to 60 mins by HPLC analysis in presence of UDPGA. An outline of the steps: (§1)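 Screening at a single substrate concentration of 200 μM, in triplicate. The reaction used 5 or 50 µg of UGT-enriched insect cell membranes in 50 mM phosphate pH 7.4 with 10 mM MgCl₂ and 5 mM UDPGA, 10% final DMSO. Incubation was 15–60 min at 37°C. Perchloric acid stopped the reaction and supernatants were analysed by HPLC. Controls lacked UDPGA. Rates were normalized to relative UGT expression level.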

Data set [2] concerns the target T1, UDP-glucuronosyltransferase 2B7 (Homo sapiens, UniProt P16662).
T1 sequence (P16662 whole entry): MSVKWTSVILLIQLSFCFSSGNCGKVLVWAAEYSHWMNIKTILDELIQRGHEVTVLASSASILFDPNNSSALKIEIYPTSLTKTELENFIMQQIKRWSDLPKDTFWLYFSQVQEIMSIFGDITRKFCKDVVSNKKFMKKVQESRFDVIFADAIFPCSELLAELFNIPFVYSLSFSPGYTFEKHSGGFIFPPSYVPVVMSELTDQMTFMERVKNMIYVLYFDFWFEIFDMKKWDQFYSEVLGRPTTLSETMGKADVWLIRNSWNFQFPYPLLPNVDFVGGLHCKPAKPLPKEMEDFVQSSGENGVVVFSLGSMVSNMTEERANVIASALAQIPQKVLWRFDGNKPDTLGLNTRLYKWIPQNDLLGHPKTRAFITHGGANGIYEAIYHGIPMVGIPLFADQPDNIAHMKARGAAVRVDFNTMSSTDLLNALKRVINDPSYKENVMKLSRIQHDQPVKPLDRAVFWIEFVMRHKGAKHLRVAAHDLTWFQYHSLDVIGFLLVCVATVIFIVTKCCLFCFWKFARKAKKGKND
The data set is described as follows: Drug metabolism assessed as recombinant human C-terminal His-tagged UGT2B7-mediated 16-epiestriol-16-glucuronide formation after 15 to 60 mins by Michaelis-Menten equation analysis in presence of UDPGA. As to conditions: recombinant enzyme. An outline of the steps: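 For kinetics, the aglycone ranged from 0.2 to 300 μM in DMSO (10% final) with 5 mM UDPGA, 10 mM MgCl₂ and 50 mM phosphate pH 7.4. Enzyme was UGT-enriched insect cell membranes. Incubation was 15–60 min at 37°C, in triplicate, keeping substrate consumption ≤10%. Products were measured by HPLC and fitted to Michaelis-Menten. Rates were normalized to expression level.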

For data set [3], the target named is T2, UDP-glucuronosyltransferase 2B17 (Homo sapiens, UniProt O75795).
T2 sequence (O75795 whole entry): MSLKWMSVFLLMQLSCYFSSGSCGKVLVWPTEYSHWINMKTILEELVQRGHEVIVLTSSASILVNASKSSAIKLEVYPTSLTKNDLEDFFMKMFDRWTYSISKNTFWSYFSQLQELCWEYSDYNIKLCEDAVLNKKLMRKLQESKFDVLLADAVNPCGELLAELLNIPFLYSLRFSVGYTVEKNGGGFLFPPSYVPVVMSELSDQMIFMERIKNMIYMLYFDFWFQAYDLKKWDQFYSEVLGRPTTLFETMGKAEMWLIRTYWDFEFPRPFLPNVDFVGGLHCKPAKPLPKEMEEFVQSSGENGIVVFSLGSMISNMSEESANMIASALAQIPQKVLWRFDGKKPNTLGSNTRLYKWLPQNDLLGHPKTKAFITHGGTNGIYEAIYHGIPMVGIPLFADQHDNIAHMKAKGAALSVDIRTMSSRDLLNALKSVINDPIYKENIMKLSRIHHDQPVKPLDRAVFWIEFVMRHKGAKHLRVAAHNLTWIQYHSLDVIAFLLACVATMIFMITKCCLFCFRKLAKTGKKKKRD
The data set is described as follows: Drug metabolism assessed as recombinant human C-terminal His-tagged UGT2B17-mediated 16-epiestriol-16-glucuronide formation after 15 to 60 mins by Michaelis-Menten equation analysis in presence of UDPGA. The settings on record: recombinant enzyme.

The test system of data set [4] is Liver microsome. The data set is described as follows: Drug metabolism in human liver microsomes assessed as 16-epiestriol-3-glucuronide formation after 15 to 60 mins by Michaelis-Menten equation analysis in presence of UDPGA. Put shortly:
(§2)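 Pooled human liver microsomes (30 donors), 0.5 or 10 µg, with alamethicin at 5% of total protein. Incubated with 50 mM phosphate pH 7.4, 10 mM MgCl₂, 5 mM UDPGA and 10% DMSO for 15–60 min at 37°C. Each glucuronide regioisomer quantified by HPLC, in triplicate, with substrate consumption at or below 10%.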

Data set [5] can be described thus: Drug metabolism in human intestine microsomes assessed as 16-epiestriol-3-glucuronide formation after 15 to 60 mins by Michaelis-Menten equation analysis in presence of UDPGA. Put shortly:
(§3)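 Pooled human intestine microsomes (6 donors), 0.5 or 10 µg, with alamethicin at 5% of total protein. Incubated with 50 mM phosphate pH 7.4, 10 mM MgCl₂, 5 mM UDPGA and 10% DMSO for 15–60 min at 37°C. Each glucuronide regioisomer quantified by HPLC, in triplicate, with substrate consumption at or below 10%.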

The nature of data set [6]: Drug metabolism in human intestine microsomes assessed as 16-epiestriol-17-glucuronide formation after 15 to 60 mins by Michaelis-Menten equation analysis in presence of UDPGA. Put shortly:
as §3

The target in data set [7] is T1, UDP-glucuronosyltransferase 2B7. In words: Drug metabolism assessed as recombinant human C-terminal His-tagged UGT2B7-mediated estradiol-17-glucuronide formation at 200 uM after 15 to 60 mins by HPLC analysis in presence of UDPGA. As to conditions: recombinant enzyme. An outline of the steps:
(§4)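 Membranes (5 or 50 µg) from insect cells expressing His-tagged UGT2B7, with 200 µM aglycone in 50 mM phosphate pH 7.4, 10 mM MgCl₂, 5 mM UDPGA and 10% DMSO (final), 15–60 min at 37°C. Stopped with perchloric acid on ice, supernatant run on HPLC. Done in triplicate with no-UDPGA controls; rates normalized to relative UGT expression.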

In data set [8] the target is T2, UDP-glucuronosyltransferase 2B17. The data set is described as follows: Drug metabolism assessed as recombinant human C-terminal His-tagged UGT2B17-mediated estradiol-17-glucuronide formation at 200 uM after 15 to 60 mins by HPLC analysis in presence of UDPGA. The settings on record: recombinant enzyme. An outline of the steps: as §1
Data set [9] addresses T1, UDP-glucuronosyltransferase 2B7. In words: Drug metabolism assessed as recombinant human C-terminal His-tagged UGT2B7-mediated 17-epiestriol-17-glucuronide formation at 200 uM after 15 to 60 mins by HPLC analysis in presence of UDPGA. As to conditions: recombinant enzyme. Put shortly:
as §4

The test system of data set [10] is Liver microsome. The data set is described as follows: Drug metabolism in human liver microsomes assessed as 17-epiestriol-17-glucuronide formation after 15 to 60 mins by Michaelis-Menten equation analysis in presence of UDPGA. An outline of the steps:
as §2
(Liver microsomes are a subcellular fraction often used to study metabolism.)

As a reminder, the Km is the concentration of substrate that gives half-maximal velocity. As a reminder, the Vmax is the rate approached at saturating substrate.

UDP-glucuronosyltransferase 1A10, sequence (Q9HAW8 26-530 F93G limits assumed): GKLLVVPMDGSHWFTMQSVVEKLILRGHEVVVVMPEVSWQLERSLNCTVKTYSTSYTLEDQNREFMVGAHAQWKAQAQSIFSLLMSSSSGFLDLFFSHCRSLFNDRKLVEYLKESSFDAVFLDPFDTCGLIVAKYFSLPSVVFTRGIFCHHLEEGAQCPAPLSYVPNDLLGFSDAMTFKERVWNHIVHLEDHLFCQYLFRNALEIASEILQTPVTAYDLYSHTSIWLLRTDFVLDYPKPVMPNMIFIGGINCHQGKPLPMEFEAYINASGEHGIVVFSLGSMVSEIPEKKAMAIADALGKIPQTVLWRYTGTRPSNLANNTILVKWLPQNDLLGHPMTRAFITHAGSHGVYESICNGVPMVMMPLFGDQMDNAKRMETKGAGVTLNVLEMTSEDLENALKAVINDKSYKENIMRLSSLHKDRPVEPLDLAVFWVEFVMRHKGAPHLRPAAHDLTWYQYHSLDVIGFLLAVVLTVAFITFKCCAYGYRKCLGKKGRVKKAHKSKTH

As for `C[C@@]12CC[C@@H]3c4ccc(O)cc4CC[C@H]3[C@@H]1CC[C@@H]2O`, in data set [1], the Drug metabolism entry is given as “metabolite_detected”.
Turning to `C[C@]12CC[C@@H]3c4ccc(O)cc4CC[C@H]3[C@@H]1C[C@H](O)[C@@H]2O` [EPIESTRIOL], the Drug metabolism is given as 2700 pmol/min/mg in data set [2] and 5 pmol/min/mg in data set [3]. Also, the Michaelis constant (Km) came to 2380 µM in the data set with Liver microsome [4], 50 µM in data set [5] and 1170 µM in [6]. Further, the figures for the Vmax (in the data set with Liver microsome [4]; in [5]; in data set [6]) were 569 pmol/min/mg, 4111 pmol/min/mg and 2324 pmol/min/mg, respectively.
In the case of `C[C@]12CC[C@@H]3c4ccc(O)cc4CC[C@H]3[C@@H]1CC[C@@H]2O` [ESTRADIOL], the Drug metabolism result in [7] and in data set [8] was “metabolite_detected” each time.
Turning to `C[C@]12CC[C@@H]3c4ccc(O)cc4CC[C@H]3[C@@H]1C[C@@H](O)[C@H]2O`, in data set [9], the Drug metabolism result is given as “metabolite_detected”. In the data set on Liver microsome [10], the Km was 21 µM and the Vmax worked out at 5425 pmol/min/mg.

The record behind these values is ChEMBL document CHEMBL3525985, “Regiospecificity and stereospecificity of human UDP-glucuronosyltransferases in the glucuronidation of estriol, 16-epiestriol, 17-epiestriol, and 13-epiestradiol” (Drug Metab Dispos, 2013).
